Screening data: PubChem, Sanford-Burnham Center for Chemical Genomics
PMI act satM6P: PMI (human) activation, high substrate; AID 1216; coupled PMI enzyme assay, resazurin fluorescence, 20 min; active compounds read high; 1 = untreated enzyme, 0 = substrate-free blank; 190,000 compounds, 0.34% hits; activation factor at 20 µM; P34949;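 active means activation factor of 2 or more at 20 µM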
Target sequence (P34949 whole entry, looked up): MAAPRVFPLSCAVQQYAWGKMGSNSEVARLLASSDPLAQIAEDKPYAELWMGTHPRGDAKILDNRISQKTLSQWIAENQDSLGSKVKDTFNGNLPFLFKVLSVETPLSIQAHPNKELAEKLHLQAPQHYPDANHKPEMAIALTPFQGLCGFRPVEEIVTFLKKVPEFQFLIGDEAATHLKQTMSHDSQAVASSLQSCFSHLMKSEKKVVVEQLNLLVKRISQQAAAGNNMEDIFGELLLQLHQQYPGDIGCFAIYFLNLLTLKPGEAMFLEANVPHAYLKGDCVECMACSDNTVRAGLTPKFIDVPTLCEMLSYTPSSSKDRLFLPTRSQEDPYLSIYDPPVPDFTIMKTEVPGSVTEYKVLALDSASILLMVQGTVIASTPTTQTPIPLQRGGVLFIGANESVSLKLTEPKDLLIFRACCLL
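Technique: Diaphorase-driven resazurin-to-resorufin fluorescence, excitation 544, emission 590 nm | Assay system: Human PMI in coupled enzyme assay | Times: Enzyme reaction with compound 20 min at room temperature | Medium: HEPES-buffered pH 7.4 with magnesium and detergent | Reagent: Mannose-6-phosphate 1.0 mM (near-saturating) plus 0.22 mM NADP+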
TNAP inh no acc: blocks human TNAP activity with no phosphate acceptor present. P05186. purified TNAP, CDP-star luminescence, 30 min. 200,000 compounds, 0.26% hits. inhibition, % at 20 µM;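 active means tissue-nonspecific alkaline phosphatase inhibition above about 50% at 20 µM in the single-dose screen, limit read from the data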
PMI activator: activators of human phosphomannose isomerase; P34949; purified human PMI, coupled resazurin fluorescence, 20 min; active compounds read high; 1 = vehicle control, 0 substrate-free wells; activation factor at 20 µM; 190,000 compounds, 0.005% hits;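 active means activation factor of 2 or more at 20 µM, relative to plate controls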
TNAP inh hi DEA: blocks human TNAP under high phosphate acceptor concentration | purified TNAP, CDP-star luminescence, 1 M DEA | inhibition, % at 20 µM | 200,000 compounds, 0.03% hits | AID 1135;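 active means over 50% inhibition of tissue-nonspecific alkaline phosphatase at 20 µM in the single-dose screen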
TNAP act hi DEA: TNAP (human) activation, high acceptor; AID 1136; 200,000 tested, under 10 active; purified TNAP, CDP-star luminescence, 1 M DEA, 30 min; active compounds read high; 0 = EDTA background, 1 = DMSO-only activity; activation factor at 20 µM; P05186;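 active means activation factor at least 2 at 20 µM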
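Test system – human TNAP · Doses – 20 µM single point · Incubation – 30 min, room temperature · Signal – luminescent substrate turnover signal · Read-out basis – activation factor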
Hits are given with their value; 0 = inactive; - = not tested or not shown. Only some compounds are listed: those with a hit (about 0.64% of all), similar ones and a draw of the others.

SMILES	PMI act satM6P	TNAP inh no acc	PMI activator	TNAP inh hi DEA	TNAP act hi DEA
C=CCN1C(=O)NC(=O)/C(=C/C=C/c2ccccc2)C1=O	0	0	0	0	0
CCCCC(=O)N/N=C/c1c(O)n(CC)c(=S)[nH]c1=O	0	87	0	0	0
CCCCC(=O)N/N=C/c1c(O)n(CCc2ccc(OC)c(OC)c2)c(=O)[nH]c1=O	0	0	0	0	0
Cc1ccc2c(c1)CC1(CN2C)C(=O)NC(=O)N(CCC2=CCCCC2)C1=O (stereo not drawn)	2.1	0	0	0	0
CCOc1ccc(-n2c(O)c(N=Nc3ccc([N+](=O)[O-])cc3)c(=O)[nH]c2=O)cc1	0	0	0	0	0
CN1C(=O)C(C2c3ccccc3C(=O)N2Cc2ccccc2)C(=O)N(C)C1=O (stereo not drawn)	0	0	0	0	0
COc1ccc(N/N=C/c2c(O)n(-c3cccc(C)c3)c(=O)[nH]c2=O)cc1	2.7	0	0	0	0
C/C=C1/CC(C)C(C)(O)C(=O)OCC2CCN3CCC(OC1=O)C23 (stereo not drawn)	-	0	-	0	0
COc1cc2c(cc1OC)C(C(=O)N(C)C1CCCCC1)C1CCCCN1C2=O (stereo not drawn)	0	0	0	0	0
Cc1ccc2c(c1)CC1(CN2C)C(=O)NC(=O)N(C(C)C)C1=O (stereo not drawn)	2.1	0	0	0	0
CN(C)c1ccc(/C=C/C=C2/C(=O)NC(=O)N(c3ccccc3)C2=O)cc1	0	54	0	51	0
O=C(N/N=C/c1c(O)n(CCC2=CCCCC2)c(=S)[nH]c1=O)c1ccccc1	0	0	0	0	0
C/C(=N\Nc1ccccc1)c1c(O)n(C)c(=O)n(C)c1=O	2.5	0	0	0	0
Cc1cc(C)c(C(=O)CN2CCOCC2)c(C)c1	2.1	0	0	0	0
O=C(c1ccc(N2CC3CC(C2)c2cccc(=O)n2C3)c([N+](=O)[O-])c1)N1CCCC1 (stereo not drawn)	0	0	0	0	0
CCCCC1C(=O)NC(=S)NC1=O	2	0	0	0	0
O=C(N/N=C/c1c(O)n(CCC2=CCCCC2)c(=O)[nH]c1=O)c1ccccc1	0	67	0	0	0
Oc1ccc(CC2CC3CCN2CC3)cc1O (stereo not drawn)	0	75	0	0	0
COc1ccc(OC)c(N2Cc3ccccc3C2=N)c1	0	0	0	0	0
CC(=NCCCO)c1c(O)n(Cc2ccccc2)c(=O)[nH]c1=O	0	0	0	0	0
C/C(=N\Nc1ccccc1)c1c(O)n(Cc2ccccc2)c(=O)[nH]c1=O	2.5	0	0	0	0
O=P(Nc1ccccc1)(Nc1ccccc1)Oc1cccc(Cl)c1	0	0	0	0	0
COc1ccc(N/N=C/c2c(O)n(-c3ccc(C)c(C)c3)c(=O)[nH]c2=O)cc1	0	0	0	0	0
Cc1cc(C=C2C(=O)NC(=S)NC2=O)c(C)n1C1CCCC1	2.1	0	0	0	0
CC(C)C(=O)NC(Oc1ccccc1Cl)C(Cl)(Cl)Cl (stereo not drawn)	0	0	0	0	0
Cc1nn(Cc2ccccc2)c(C)c1C=C1C(=O)NC(=S)NC1=O	2.2	0	0	0	0
COC(=O)CSC1=NN1c1cc(C)nc(N)n1	0	0	0	0	0
COc1ccc(/C=C2\C(=O)NC(=S)N(C)C2=O)cc1C	2.5	0	0	0	0
Cc1cccc(N2C(=O)NC(=O)C3(Cc4cc(C)ccc4N(C)C3)C2=O)c1 (stereo not drawn)	0	0	0	0	0
CN1C(=O)c2ccccc2NC(=O)C1Cc1ccccc1 (stereo not drawn)	0	62	0	0	0
